The source of these data is ChEMBL document CHEMBL5335768, “Expanding the knowledge around antitubercular 5-(2-aminothiazol-4-yl)isoxazole-3-carboxamides: Hit-to-lead optimization and release of a novel antitubercular chemotype via scaffold derivatization” (Eur J Med Chem, 2023).

≈ marks a conversion by molar mass, not a printed value. Calls of active or inactive are those of the source. The calls are words filed in the database; no cut-off is given here.

In data set [1] the test system is Mycobacterium marinum. The data set is described as follows: Antitubercular activity against Mycobacterium marinum ATCC BAA-535 assessed as inhibition of bacterial growth measured after 3 weeks by broth microdilution method. It counts as functional. As to conditions: ATCC BAA-535, 504 h. For orientation: In broth dilution the organism is exposed to a series of concentrations in liquid medium.

The nature of data set [2]: Drug metabolism in human liver microsomes assessed as retention time of 5-(2-((3-hydroxy-4-methylphenyl)amino)thiazol-4-yl)-N-(pyridin-2-yl)isoxazole-3-carboxamide at 250 nM by HPLC-MS/MS analysis. As to conditions: 0.25 µM. It counts as ADME, Microsome. In outline:
(§1)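 Spiking: 10 μL HLM incubate was diluted with 90 μL ACN alone or with 250 nM of each synthetic hydroxylated standard in ACN. After centrifugation, HPLC-MS/MS retention times were compared for co-elution with the metabolites.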
(Liver microsomes are vesicles of endoplasmic reticulum, rich in cytochrome P450 enzymes.)

The nature of data set [3]: Drug metabolism in human liver microsomes assessed as 5-(2-((3-hydroxy-4-methylphenyl)amino)thiazol-4-yl)-N-(pyridin-2-yl)isoxazole-3-carboxamide formation at 100 uM measured after 180 mins by HR-MS analysis. It counts as ADME, Microsome. Conditions: 3 h. In outline: (§2)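 Metabolite ID: test compound at 100 μM initial concentration in pooled HLM incubates. Aliquots were taken at start and after 180 min, quenched with ACN, centrifuged and analysed by full-scan LC-HR-MS (Orbitrap, ESI+ and ESI−, resolution 15000). Data-dependent CID MS/MS was acquired at 30–35 V.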

The nature of data set [4]: Drug metabolism in human liver microsomes assessed as retention time of metabolite with molecular mass [M+30] at 250 nM by HPLC-MS/MS analysis. It counts as ADME, Microsome. As to conditions: 0.25 µM.
Data set [5] is described as follows: Half life in human liver microsomes at 1 uM preincubated with NADP+ for 5 mins prior to compound addition by HPLC-MRM-MS analysis. It counts as ADME, Microsome. In outline: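 Pooled HLM at 1 mg/mL protein in 100 mM PBS pH 7.4 with an NADPH-regenerating mix: G6P 10 mM, NADP+ 2 mM, MgCl2 5 mM, G6PDH 1.5 U/mL (stock concentrations). Pre-incubated 5 min at 37 °C, then compound added to 1 μM final (1% DMSO).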

Data set [6] in a line: Cytotoxicity against human THP-1 cells assessed as reduction in cell viability measured after 72 hrs by MTT assay. It counts as toxicity, cell-based. In outline: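 THP-1 monocytes were differentiated to macrophages with PMA 100 ng/mL for 72 h. They were then exposed to compounds at 1, 10, 50 and 100 μM for 72 h, each tested twice. MTT at 1 mg/mL in RPMI with 5% FBS was added for 2 h at 37 °C; formazan was dissolved in DMSO and read at 570 nm. Viability is given as % of control; IC50 from non-linear regression.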
A general note: Tetrazolium dyes change colour on reduction, which living cells bring about.

Data set [7] in a line: Drug metabolism in human liver microsomes assessed as retention time of 5-(2-((4-(hydroxymethyl)phenyl)amino)thiazol-4-yl)-N-(pyridin-2-yl)isoxazole-3-carboxamide at 250 nM by HPLC-MS/MS analysis. It counts as ADME, Microsome. Conditions: 0.25 µM. In outline: as §1
Data set [8] deals with Mycobacterium tuberculosis. The data set is described as follows: Antitubercular activity against Mycobacterium tuberculosis H37Rv assessed as inhibition of bacterial growth incubated for 7 days by REMA method. It counts as functional. Conditions: Mycobacterium tuberculosis, H37Rv, 168 h; time 7 day; read-out: MIC90.
Data set [9] is described as follows: Drug metabolism in human liver microsomes assessed as 5-(2-((4-(hydroxymethyl)phenyl)amino)thiazol-4-yl)-N-(pyridin-2-yl)isoxazole-3-carboxamide formation at 100 uM measured after 180 mins by HR-MS analysis. It counts as ADME, Microsome. Conditions: 3 h. In outline:
as §2

The nature of data set [10]: Drug metabolism in human liver microsomes assessed as 5-(2-((3-hydroxy-4-methylphenyl)amino)thiazol-4-yl)-N-phenylisoxazole-3-carboxamide formation at 100 uM measured after 180 mins by HR-MS analysis. Conditions: 3 h. It counts as ADME, Microsome. In outline:
as §2

A short description of data set [11]: Drug metabolism in human liver microsomes assessed as 5-(2-((4-(hydroxymethyl)phenyl)amino)thiazol-4-yl)-N-phenylisoxazole-3-carboxamide formation at 100 uM measured after 180 mins by HR-MS analysis. Conditions: 3 h. It counts as ADME, Microsome. In outline: as §2
Data set [12] in a line: Drug metabolism in human liver microsomes assessed as retention time of 5-(2-((3-hydroxy-4-methylphenyl)amino)thiazol-4-yl)-N-phenylisoxazole-3-carboxamide at 250 nM by HPLC-MS/MS analysis. It counts as ADME, Microsome. Conditions: 0.25 µM. In outline:
as §1

Data set [13] can be described thus: Toxicity in Zebrafish infected with Mycobacterium marinum assessed as enlarged yolk sac area at 6 to 8 ng. iv. Further details: species or system Danio rerio. As to conditions: in vivo, dose 6-8 ng.
Data set [14] in a line: Toxicity in Zebrafish infected with Mycobacterium marinum assessed as enlarged heart at 6 to 8 ng. iv. Further details: species or system Danio rerio. Conditions: in vivo, dose 6-8 ng.
In data set [15] the test system is Mycobacterium marinum. As to the kind of experiment: Antitubercular activity against mCherry-labeled Mycobacterium marinum infected in Zebra fish larvae assessed as reduction in granuloma formation at 6 to 8 ng, iv. It counts as functional, organism-based. Conditions: dose 6-8 ng.
The nature of data set [16]: Drug metabolism in human liver microsomes assessed as retention time of 5-(2-((4-(hydroxymethyl)phenyl)amino)thiazol-4-yl)-N-phenylisoxazole-3-carboxamide at 250 nM by HPLC-MS/MS analysis. It counts as ADME, Microsome. As to conditions: 0.25 µM. In outline:
as §1

As to `Cc1ccc(Nc2nc(-c3cc(C(=O)Nc4ccccn4)no3)cs2)cc1`, the MIC90 (in the data set on Mycobacterium marinum [1]; in data set [8]) was 0.5 µg/mL (≈ 1.32 µM) throughout. Further, the figures for the Retention_time in data set [2], in [4] and in data set [7] were 23.73 min, 21.97 min and 21.01 min, respectively. Besides, the Drug metabolism result in [3] and in data set [9] was “Metabolite_Detected” each time. The t1/2 in data set [5] came out at 16 min. Besides, in data set [6], the IC50 (in general, the midpoint of a concentration-inhibition curve) at 72 h was 22 µg/mL (≈ 58.3 µM).

`Cc1ccc(Nc2nc(-c3cc(C(=O)Nc4ccccc4)no3)cs2)cc1`: the MIC90 (in general, an inhibitory concentration at the 90% level, which refers to growth in some studies and to a panel of isolates in others) in the data set with Mycobacterium marinum [1] turned out to be 0.5 µg/mL (≈ 1.33 µM); in data set [8], 1 µg/mL (≈ 2.66 µM). For the same compound, the Drug metabolism result in [10] and in data set [11] was “Metabolite_Detected” throughout. Moreover, the figures for the Retention_time in [4], in data set [12] and in [16] were 23.65 min, 25.44 min and 22.95 min, respectively. The t1/2 in data set [5] came to 35 min. Also, in data set [6], the IC50 at 72 h stood at 88 µg/mL (≈ 234 µM). Besides, the Activity result in data set [13] and in data set [14] was “Toxic” in each case. Moreover, the outcome in the data set on Mycobacterium marinum [15] was Active.
